Source: PubChem BioAssay
Rows were chosen to be rich in hits. Some 2.5% of all compounds tested hit in one or more screens of this group.
SMARCA2 act: SMARCA2 (BRM) function activators, primary screen, cell-based, luminescence, high throughput. activation, % at 9.1 µM. MG213 cells, MMTV-luciferase reporter, dexamethasone, overnight. 370,000 compounds, 1% hits; in the data active means activation above about 7.8%
Vif inh: HIV Vif self-association inhibitors, primary screen, imaging, HEK293T, single point | HEK293T cells, Vif self-association by quenched fluorescence, 24 h | inhibition, % at 7.49 µM | 340,000 compounds, 0.35% hits | AID 602346, 2012; in the data active means inhibition above about 50%, passing the limit was not always enough; inconclusive means no clear call, values can overlap the other calls; inactive means below about 31%
SR-BI DiI-HDL act: activators of SR-BI mediated DiI-HDL uptake, primary screen, ldlA[mSR-BI] CHO cells, DiI fluorescence | 320,000 compounds, 0.096% hits | activation, % at 12.5 µM | 3 h; 100 = double the neutral-control signal;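 active means mean replicate activation of at least 60% and every replicate at or above 60%; inconclusive means mean or all-replicate condition met, but not both; inactive means mean below 60% and not all replicates reaching 60%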
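material = CHO ldlA[mSR-BI] cells | medium = Ham's F12 with 0.5% BSA, HEPES 25 mM, pH 7.4 | reagent = fluorescent DiI-HDL, 10 µg/mL final | compound dosing = single-point compound dose | incubation = 3 h, 37 °C | measured by = bottom-read fluorescence, 550/595 nm | measure = HDL uptake via cellular fluorescence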
H9c2 TAG inh: inhibitors of triacylglycerol accumulation, primary screen, cell-based, uHTS, fluorescence, H9c2 | H9c2 cells, Nile Red lipid (TAG) fluorescence; cells loaded with 200 µM oleic acid | AID 651582, 2012 | 230,000 compounds, 0.66% hits | inhibition, % at 12.5 µM;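 active means pattern-corrected inhibition of lipid staining of at least 50% with the nuclear-stain viability signal not falling by more than 50%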
SR-BI DiI inh: inhibitors of SR-BI mediated HDL lipid uptake, primary screen, ldlA[mSR-BI] cells, fluorescence, single point. Scavenger receptor class B member 1 (Mus musculus), Q61009. inhibition, % at 12.5 µM. 320,000 compounds, 0.96% hits. ldlA[mSR-BI] CHO cells, DiI-HDL uptake fluorescence, 3 h;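 active means mean replicate inhibition of at least 70% and a set share of replicates each scoring 70 or more; inconclusive means meets just one of the two criteria; inactive means fails both criteria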
Target sequence (Q61009 whole entry, looked up): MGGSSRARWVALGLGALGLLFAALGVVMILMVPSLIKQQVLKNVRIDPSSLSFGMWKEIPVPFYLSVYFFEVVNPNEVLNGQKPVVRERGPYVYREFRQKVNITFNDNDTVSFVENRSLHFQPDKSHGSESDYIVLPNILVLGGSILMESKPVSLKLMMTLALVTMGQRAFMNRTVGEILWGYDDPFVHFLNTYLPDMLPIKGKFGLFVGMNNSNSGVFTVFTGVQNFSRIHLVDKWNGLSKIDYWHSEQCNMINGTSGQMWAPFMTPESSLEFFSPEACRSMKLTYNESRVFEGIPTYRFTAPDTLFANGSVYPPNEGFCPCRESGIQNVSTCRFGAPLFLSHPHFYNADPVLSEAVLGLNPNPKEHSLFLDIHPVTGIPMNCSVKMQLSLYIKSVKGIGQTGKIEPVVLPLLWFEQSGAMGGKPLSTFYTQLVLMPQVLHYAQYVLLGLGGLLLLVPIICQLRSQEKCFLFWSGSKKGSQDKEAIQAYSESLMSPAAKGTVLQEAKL
TAG conf: triacylglycerol accumulation inhibitors, retest, confirmation, cell-based, single concentration, Nile Red fluorescence, H9c2 | AID 651629, 2012 | inhibition, % at 12.5 µM | H9c2 lipid accumulation; cells loaded with 200 µM oleic acid | shares compounds with H9c2 TAG inh | 990 compounds, 71% hits;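 active means mean inhibition across replicates of 40% or more; inactive means mean inhibition below 40%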
Of the large screens only hits and unclear results are named; the others gave an inactive call (follow-up assays come after a bar, where shown); ! = not confirmed by another sample.

COc1ccc2cc3cc(C(=O)NCC4COc5ccccc5O4)oc3nc2c1 (stereo not given)	H9c2 TAG inh 56.9 (no result: Vif inh) | TAG conf inactive
OCCN1CCN(CC(O)COc2ccc(C34CC5CC(CC(C5)C3)C4)cc2)CC1 (stereo not given)	H9c2 TAG inh 63.4 | TAG conf inactive
Cn1c(SCC(=O)Nc2ccc3cn[nH]c3c2)nnc1-c1cnccn1	none (no result: Vif inh)
Cc1ccc(-n2c(=O)[nH]c3cc(C(=O)NC4CCN(Cc5ccccc5)CC4)ccc3c2=O)cc1	H9c2 TAG inh 74.9 | TAG conf inactive
O=C(NCc1ccccc1)C1CCN(c2nc(-c3ccccc3)nc3c2CCC3)CC1	none
COc1ccccc1/C=C/C(=O)NCC(=O)N/N=C/c1cc(Br)ccc1OC	H9c2 TAG inh 54, SR-BI DiI inh 98 | TAG conf inactive
COC(=O)c1c(NC(=S)NN2CCN(C)CC2)sc2c1CCC(C)C2 (stereo not given)	H9c2 TAG inh 64.8 | TAG conf 84.3
Cc1ccc(NC(=O)CSc2nc3ccc(Nc4nc(N5CCOCC5)nc(N5CCOCC5)n4)cc3s2)cc1	H9c2 TAG inh 83.6 | TAG conf 85.7
O=C(Nc1ccc(-c2csc(-c3ccccc3)n2)cc1)c1ccccc1Cl	none (no result: H9c2 TAG inh)
Cc1cccc2c(C(=O)N3CCN(c4ccccc4)CC3)cc(-c3ccncc3)nc12	H9c2 TAG inh 60.2 | TAG conf 76.6
C=CC[C@@H](CC(=O)N(CCO)Cc1ccccc1)C(=O)N[C@H](COC(=O)[C@@H](CC=C)Cc1ccc(F)cc1)Cc1ccccc1	H9c2 TAG inh 58.9 | TAG conf 68.4
COc1cccc(C2CC(C(F)(F)F)n3nc(C(=O)Nc4c(C)n(C)n(-c5ccccc5)c4=O)cc3N2)c1 (stereo not given)	none
CSc1sc(-c2ccnc(=S)[nH]2)c(-c2ccccc2)c1C#N	H9c2 TAG inh 75 (no result: SR-BI DiI-HDL act, SR-BI DiI inh) | TAG conf inactive
O=C(Nc1ccccc1Oc1ccccc1)[C@@H]1O[C@H](CO)[C@H](O)[C@H](O)[C@H]1O	none (no result: SR-BI DiI-HDL act, SR-BI DiI inh)
Cc1occc1C(=O)NC(C)CCc1ccccc1 (stereo not given)	H9c2 TAG inh 51 | TAG conf 54
O=c1cc(N2CCN(c3ccc(F)cc3)CC2)[nH]c(=O)n1Cc1ccc(F)cc1	none
Cc1cc(C)c2nc(N3CCC(C(=O)NCCCN4CCCCC4)CC3)sc2c1	H9c2 TAG inh 60 | TAG conf inactive
C=CC[C@@H](CC(=O)N(CCO)Cc1ccccc1)C(=O)N[C@@H](COC(=O)[C@@H](CC=C)Cc1ccc(F)cc1)Cc1ccccc1	H9c2 TAG inh 74.8 | TAG conf 62.5
COc1ccc(S(=O)(=O)N(CC(=O)NCc2ccco2)c2ccc(C)cc2)cc1OC	none (no result: H9c2 TAG inh)
CCC(=O)Nc1ccc(NC(=O)c2ccco2)c(OC)c1	none
CCCCOc1ccccc1C1CC(=O)NC2=C1C(=O)CCC2 (stereo not given)	H9c2 TAG inh 71.0 | TAG conf 66.2
COc1cc2c(c(OC)c1OC)[C@@]1(c3ccccc3)CCCCC[C@H]1[C@@H]2NC(=O)C(F)(F)F	none (no result: Vif inh, SR-BI DiI-HDL act, H9c2 TAG inh, SR-BI DiI inh)
Cc1ccc(C(=O)NCCN2C3=NC[C@H](C(C)C)N3C[C@H]2Cc2ccc(O)cc2)cc1Br	H9c2 TAG inh 57 | TAG conf 40
COc1cc2c(cc1NC(=O)CSc1nnc(-c3cnccn3)n1-c1ccc(C)cc1)oc1ccccc12	none (no result: Vif inh, SR-BI DiI-HDL act, H9c2 TAG inh, SR-BI DiI inh)
COc1ccc([C@H]2CC(=O)C=C(c3ccc(OC)cc3OC)C2)cc1	Vif inh 55, H9c2 TAG inh 52 | TAG conf 81
CN1CCCCC(NC(=O)c2ccc(C#N)cc2)C1=O (stereo not given)	none (no result: Vif inh, SR-BI DiI-HDL act, H9c2 TAG inh, SR-BI DiI inh)
N#Cc1ccc2nc(-c3ccc(CN4CCC5(CC4)CNc4ccccc45)cc3)c(-c3ccccc3)nc2c1	none (no result: Vif inh, SR-BI DiI-HDL act, H9c2 TAG inh, SR-BI DiI inh)
CCC[C@@H](CN[C@@H](CNC)[C@H](C)CC)NCC1CCC(C(C)(C)C)CC1 (stereo not given in full)	H9c2 TAG inh 127.3 (no result: Vif inh) | TAG conf 88.8
CC(=O)NC1CCCCN(C(C)C)C1=O (stereo not given)	none (no result: Vif inh, SR-BI DiI-HDL act, H9c2 TAG inh, SR-BI DiI inh)
C[C@H](O)[C@@H]1CN2CCc3c([nH]c4ccc(-c5ccc6c(c5)OCO6)cc34)[C@@H]2C[C@@H]1N(C)C(=O)Nc1cc(Cl)cc(Cl)c1	H9c2 TAG inh 70 (no result: SR-BI DiI-HDL act, SR-BI DiI inh) | TAG conf 89
CCOc1ccc(NC(=O)c2ccc(NC(=O)CSc3nc4ccccc4c(=O)[nH]3)cc2)cc1	H9c2 TAG inh 60.8, SR-BI DiI inh inconclusive | TAG conf 62.8
COC(=O)C1=C(C)N(Cc2ccccc2)C(=NCC(C)C)N[C@H]1c1cccc(F)c1	H9c2 TAG inh 92.5 | TAG conf 73.0
CN(Cc1ccccc1)C(=O)c1ccc(Nc2nc(C(N)Cc3ccccc3)cs2)nc1 (stereo not given)	H9c2 TAG inh 52 (no result: SR-BI DiI-HDL act, SR-BI DiI inh) | TAG conf 49
O=C1Nc2ccc(Br)cc2/C1=N\N=C\C1=C(N2CCOCC2)C(=C/c2ccccc2)/CC1	H9c2 TAG inh 84, SR-BI DiI inh 100 | TAG conf 136
O=C(OC12CCCN(C1)/C(=C/c1ccncc1)C2)c1ccc(F)cc1 (stereo not given)	none (no result: Vif inh, SR-BI DiI-HDL act, H9c2 TAG inh, SR-BI DiI inh)
C=C1CCC2C(C)(C)[C@H](O)CC[C@@]2(C)[C@@H]1COc1cc(=O)oc2ccccc12 (stereo not given in full)	none (no result: SMARCA2 act)
Cc1ccc(Nc2nc(OC(C(F)(F)F)C(F)(F)F)nc(N3CCOCC3)n2)cc1	H9c2 TAG inh 100 | TAG conf 93
CC(C)CC1NC(=O)c2cc(Cl)ccc2-n2c1nc1cc(F)ccc1c2=O (stereo not given)	none (no result: Vif inh, SR-BI DiI-HDL act, H9c2 TAG inh, SR-BI DiI inh)
CCCCOc1ccc(NC(=O)C(=O)NCCC2=CCCCC2)cc1	H9c2 TAG inh 64 (no result: Vif inh) | TAG conf inactive
O=C(CNS(=O)(=O)c1ccccc1)OCC(=O)c1ccc(Br)cc1	none (no result: SR-BI DiI-HDL act, H9c2 TAG inh, SR-BI DiI inh)
Nc1cc2c(cc1Br)[nH]c(=O)c1ccccc12	H9c2 TAG inh 77 | TAG conf 62
CCOC(=O)c1[nH]c(C)c(C(=O)OC(C)C(=O)Nc2ncc(Cl)cc2Cl)c1C (stereo not given)	H9c2 TAG inh 57.2 (no result: Vif inh) | TAG conf inactive
COCCNc1nc(-c2ccc(OC)cc2C)c2sc(-c3ccccc3)cc2n1	H9c2 TAG inh 59.6 (no result: SR-BI DiI-HDL act, SR-BI DiI inh) | TAG conf inactive
